Converted amounts (≈) assume the structure as drawn.
What was measured:
Staphylococcus aureus [1] = assay: Antibacterial activity against methicillin-resistant Staphylococcus aureus clinical isolate 2 incubated for 16 to 18 hrs by broth microdilution method; assay type: functional
Enterococcus faecium [2] = assay: Antibacterial activity against vancomycin-resistant Enterococcus faecium ATCC 700221 incubated for 16 to 18 hrs by broth microdilution method; assay type: functional
[3] = test system: Staphylococcus epidermidis; assay: Antibacterial activity against Staphylococcus epidermidis ATCC 12228 incubated for 16 to 18 hrs by broth microdilution method; assay type: functional
Enterococcus faecium [4] = assay: Antibiofilm activity against […]-resistant Enterococcus faecium ATCC 700221 assessed as biofilm eradication incubated for 24 hrs by CBD assay; assay type: functional; details: for MBC: Enterococcus faecium, ATCC 700221, 24 h
How it was run: (§1)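 Calgary Biofilm Device: pegs inoculated with mid-log culture diluted 1,000-fold in TSB + 0.5% glucose, 24 h 37 °C; washed pegs challenged with 2-fold dilutions 24 h 37 °C; pegs moved to fresh TSBG 24 h; MBEC = lowest concentration leaving no turbidity; 2–6 independent experiments.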

[5] = test system: Staphylococcus epidermidis; assay: Antibacterial activity against methicillin-resistant Staphylococcus epidermidis ATCC 35984 incubated for 16 to 18 hrs by broth microdilution method; assay type: functional
Staphylococcus aureus [6] = assay: Antibacterial activity against methicillin-resistant Staphylococcus aureus BAA-44 incubated for 16 to 18 hrs by broth microdilution method; assay type: functional
[7] = Induction of hemolysis in human RBC at 200 uM incubated for 1 hr; assay type: cell-based, Erythrocyte; details: red blood cells, read-out: Activity
How it was run: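 Human RBCs (EDTA), washed three times in Tris-buffered saline pH 7.2; 2% hRBC with compound at final 200 µM, 1 h 37 °C; supernatant OD405; % hemolysis relative to DMSO (0%) and Triton X (100%).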

HeLa = assay: Cytotoxicity against human HeLa cells after 24 hrs by LDH release assay; assay type: cell-based
How it was run: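 HeLa in DMEM + 10% FBS, 37 °C 5% CO2, at 70–80% confluence treated with 25, 50, 100 µM for 24 h; DMSO vehicle; Triton X-100 2% v/v max-LDH control, medium-only negative; supernatant with LDH reaction mix 30 min room temperature, stopped, absorbance 490 nm.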

[8] = test system: Staphylococcus epidermidis; assay: Antibacterial activity against methicillin-resistant Staphylococcus epidermidis ATCC 35984 assessed as biofilm eradication incubated for 24 hrs by CBD assay; assay type: functional; details: for MBC: Staphylococcus epidermidis, ATCC 35984, 24 h; how it was run: as §1
Staphylococcus aureus [9] = assay: Antibiofilm activity against methicillin-resistant Staphylococcus aureus isolate 2 assessed as biofilm eradication incubated for 24 hrs by CBD assay; assay type: functional; details: for MBC: Staphylococcus aureus, isolate 2, 24 h; how it was run: as §1
Staphylococcus aureus [10] = assay: Antibiofilm activity against methicillin-resistant Staphylococcus aureus BAA-1707 assessed as biofilm eradication incubated for 24 hrs by CBD assay; assay type: functional; details: for MBC: Staphylococcus aureus, BAA-1707, 24 h; how it was run: as §1
Staphylococcus aureus [11] = assay: Antibacterial activity against methicillin-resistant Staphylococcus aureus BAA-1707 incubated for 16 to 18 hrs by broth microdilution method; assay type: functional
[12] = test system: Mycobacterium tuberculosis; assay: Antibacterial activity against Mycobacterium tuberculosis H37Ra ATCC 25177 after 7 days by two-fold serial dilution method; assay type: functional; details: H37Ra ATCC 25177, 168 h
Staphylococcus aureus [13] = assay: Antibacterial activity against methicillin-resistant Staphylococcus aureus clinical isolate 2 incubated for 16 hrs by broth microdilution method; assay type: functional; details: isolate 2, 16 h
Staphylococcus aureus [14] = assay: Antibacterial activity against methicillin-resistant Staphylococcus aureus clinical isolate 2 incubated for 16 hrs by broth microdilution method in presence of Fe2+; assay type: functional; details: isolate 2, 16 h

In the case of C=CCc1cc(Br)c2nc3cc(Br)c(Br)cc3nc2c1O, the MIC (Staphylococcus aureus [1]) is reported as greater than 100 µM, the MIC (Enterococcus faecium [2]) is reported as greater than 100 µM and the MIC [3] is reported as greater than 100 µM.

With Oc1c(Br)cc(Cl)c2nc3ccccc3nc12 the MBEC (Enterococcus faecium [4]) was 3.9 µM, the MBC (Enterococcus faecium [4]) was 7.8 µM (≈ 2.41 µg/mL) and the MIC (Staphylococcus aureus [1]) was 1.56 µM (≈ 0.483 µg/mL). For the same compound, the MIC [5] was 1.56 µM (≈ 0.483 µg/mL), the MIC (Staphylococcus aureus [6]) was 1.56 µM (≈ 0.483 µg/mL) and the MIC (Enterococcus faecium [2]) was 6.25 µM (≈ 1.93 µg/mL). For the same compound, the hemolysis at 1 h, 200 µM [7] was no more than 1%, the IC50 (HeLa) was greater than 100 µM and the MBEC [8] was 46.9 µM. The MBC [8] was 11.7 µM (≈ 3.62 µg/mL), the MBEC (Staphylococcus aureus [9]) was 375 µM and the MBC (Staphylococcus aureus [9]) was 46.9 µM (≈ 14.5 µg/mL).

Oc1cccc2nc3cc(Cl)c(Cl)cc3nc12 gave an MIC (Staphylococcus aureus [1]) greater than 100 µM, an MIC [5] greater than 100 µM and an MIC (Enterococcus faecium [2]) greater than 100 µM. The MIC [3] was greater than 100 µM.

For NC(=O)c1cnccn1 [PYRAZINAMIDE], the MBEC (Staphylococcus aureus [9]) was greater than 2000 µM and the MBC (Staphylococcus aureus [9]) was greater than 2000 µM.

Work on Oc1c(Br)cc(Br)c2nc3ccc(Br)cc3nc12 yielded an MIC [5] of 3.13 µM (≈ 1.35 µg/mL), an MBEC (Staphylococcus aureus [10]) of 12.5 µM and an MBC (Staphylococcus aureus [10]) of 12.5 µM (≈ 5.41 µg/mL). It also gave an MIC (Enterococcus faecium [2]) of 0.78 µM (≈ 0.338 µg/mL), a hemolysis at 1 h, 200 µM [7] of 2.1% and an MIC [3] of 3.13 µM (≈ 1.35 µg/mL). It also gave an MIC (Staphylococcus aureus [11]) of 0.2 µM (≈ 0.0866 µg/mL), an MBEC (Staphylococcus aureus [9]) of 25 µM and an MBC (Staphylococcus aureus [9]) of 50 µM (≈ 21.6 µg/mL).

CC(=O)N[C@@H](CS)C(=O)O [ACETYLCYSTEINE] showed an MBEC (Enterococcus faecium [4]) greater than 2000 µM, an MBC (Enterococcus faecium [4]) greater than 2000 µM and an MBEC [8] greater than 2000 µM. It also gave an MBC [8] greater than 2000 µM, an MBEC (Staphylococcus aureus [9]) greater than 2000 µM and an MBC (Staphylococcus aureus [9]) greater than 2000 µM.

Work on Oc1c(Cl)cc(Cl)c2nc3ccccc3nc12 yielded an MIC (Staphylococcus aureus [1]) of 3.13 µM (≈ 0.83 µg/mL), an MIC [5] of 3.13 µM (≈ 0.83 µg/mL) and an MIC (Staphylococcus aureus [6]) of 3.13 µM (≈ 0.83 µg/mL). For the same compound, the MIC (Enterococcus faecium [2]) was 12.5 µM (≈ 3.31 µg/mL), the hemolysis at 1 h, 200 µM [7] was no more than 1% and the MIC [3] was 3.13 µM (≈ 0.83 µg/mL). The MIC (Staphylococcus aureus [11]) was 3.13 µM (≈ 0.83 µg/mL), the MBEC (Staphylococcus aureus [9]) was greater than 1000 µM and the MBC (Staphylococcus aureus [9]) was 62.5 µM (≈ 16.6 µg/mL).

For Oc1c(Cl)cc(I)c2nc3ccccc3nc12, the MIC (Staphylococcus aureus [1]) was 1.56 µM (≈ 0.556 µg/mL), the MIC [5] was 1.56 µM (≈ 0.556 µg/mL) and the MIC (Staphylococcus aureus [6]) was 1.56 µM (≈ 0.556 µg/mL). For the same compound, the MIC (Enterococcus faecium [2]) was 6.25 µM (≈ 2.23 µg/mL), the hemolysis at 1 h, 200 µM [7] was 5.1% and the MIC [3] was 1.56 µM (≈ 0.556 µg/mL). The IC50 (HeLa) was greater than 100 µM, the MIC (Staphylococcus aureus [11]) was 1.56 µM (≈ 0.556 µg/mL) and the MBEC (Staphylococcus aureus [9]) was 125 µM. For the same compound, the MBC (Staphylococcus aureus [9]) was 15.6 µM (≈ 5.56 µg/mL).

O=C(O)CN(CCN(CC(=O)O)CC(=O)O)CC(=O)O [EDETIC ACID] showed a hemolysis at 1 h, 200 µM [7] of 3%, an MBEC [8] greater than 2000 µM and an MBC [8] of 1000 µM (≈ 292 µg/mL). It also gave an MBEC (Staphylococcus aureus [9]) greater than 2000 µM and an MBC (Staphylococcus aureus [9]) of 2000 µM (≈ 584 µg/mL).

Oc1c(Br)cc(Br)c2nc3cc(Br)c(Br)cc3nc12 gave an MBEC (Enterococcus faecium [4]) of 0.39 µM, an MBC (Enterococcus faecium [4]) of 0.39 µM (≈ 0.2 µg/mL) and an MIC (Staphylococcus aureus [1]) of 6.25 µM (≈ 3.2 µg/mL). The MBEC (Staphylococcus aureus [10]) was 50 µM, the MBC (Staphylococcus aureus [10]) was 6.25 µM (≈ 3.2 µg/mL) and the MIC (Staphylococcus aureus [6]) was 25 µM (≈ 12.8 µg/mL). The MIC (Enterococcus faecium [2]) was 0.39 µM (≈ 0.2 µg/mL), the MIC [12] was greater than 50 µM and the hemolysis at 1 h, 200 µM [7] was no more than 1%. For the same compound, the MIC [3] was 0.08 µM (≈ 0.0409 µg/mL), the IC50 (HeLa) was greater than 100 µM and the MBEC [8] was 6.25 µM. It also gave an MBC [8] of 1.56 µM (≈ 0.798 µg/mL) and an MIC (Staphylococcus aureus [11]) of 12.5 µM (≈ 6.4 µg/mL).

CN[C@@H](CC(C)C)C(=O)N[C@H]1C(=O)N[C@@H](CC(N)=O)C(=O)N[C@H]2C(=O)N[C@H]3C(=O)N[C@H](C(=O)N[C@@H](C(=O)O)c4cc(O)cc(O)c4-c4cc3ccc4O)[C@H](O)c3ccc(c(Cl)c3)Oc3cc2cc(c3O[C@H]2O[C@@H](CO)[C@H](O)[C@@H](O)[C@@H]2O[C@@H]2C[C@@](C)(N)[C@@H](O)[C@@H](C)O2)Oc2ccc(cc2Cl)[C@H]1O gave an MBEC (Enterococcus faecium [4]) of 150 µM, an MBC (Enterococcus faecium [4]) greater than 200 µM and an MBEC (Staphylococcus aureus [10]) greater than 2000 µM. It also gave an MBC (Staphylococcus aureus [10]) of 3.9 µM (≈ 5.65 µg/mL), an MIC (Enterococcus faecium [2]) greater than 100 µM and a hemolysis at 1 h, 200 µM [7] of no more than 1%. The MIC [3] was 1.17 µM (≈ 1.7 µg/mL), the MBEC [8] was greater than 2000 µM and the MBC [8] was 3 µM (≈ 4.35 µg/mL). It also gave an MBEC (Staphylococcus aureus [9]) greater than 2000 µM and an MBC (Staphylococcus aureus [9]) of 3 µM (≈ 4.35 µg/mL).

With CN[C@@H]1[C@H](O[C@H]2[C@H](O[C@H]3[C@H](O)[C@@H](O)[C@H](N=C(N)N)[C@@H](O)[C@@H]3N=C(N)N)O[C@@H](C)[C@]2(O)C=O)O[C@@H](CO)[C@H](O)[C@H]1O [STREPTOMYCIN] the MIC [12] was 1.32 µM (≈ 0.768 µg/mL).

CC(=O)NC[C@H]1CN(c2ccc(N3CCOCC3)c(F)c2)C(=O)O1 [LINEZOLID] gave an MIC (Staphylococcus aureus [1]) of 3.13 µM (≈ 1.06 µg/mL), an MIC [5] of 3.13 µM (≈ 1.06 µg/mL) and an MBEC (Staphylococcus aureus [10]) greater than 2000 µM. For the same compound, the MBC (Staphylococcus aureus [10]) was 31.3 µM (≈ 10.6 µg/mL), the MIC (Enterococcus faecium [2]) was 3.13 µM (≈ 1.06 µg/mL) and the MIC (Staphylococcus aureus [13]) was 6.25 µM (≈ 2.11 µg/mL). It also gave a hemolysis at 1 h, 200 µM [7] of no more than 1%, an MIC (Staphylococcus aureus [11]) of 12.5 µM (≈ 4.22 µg/mL) and an MIC (Staphylococcus aureus [14]) of 6.25 µM.

For CCCCc1cc(Br)c(O)c2nc3ccccc3nc12, the MBEC (Enterococcus faecium [4]) was 2 µM, the MBC (Enterococcus faecium [4]) was 2 µM (≈ 0.662 µg/mL) and the MIC (Staphylococcus aureus [1]) was 3.13 µM (≈ 1.04 µg/mL). For the same compound, the MBEC (Staphylococcus aureus [10]) was 62.5 µM, the MBC (Staphylococcus aureus [10]) was 46.9 µM (≈ 15.5 µg/mL) and the MIC (Enterococcus faecium [2]) was 0.78 µM (≈ 0.258 µg/mL). It also gave a hemolysis at 1 h, 200 µM [7] of 11.5%, an MBEC [8] of 23.5 µM and an MBC [8] of 11.7 µM (≈ 3.88 µg/mL). It also gave an MBEC (Staphylococcus aureus [9]) of 188 µM and an MBC (Staphylococcus aureus [9]) of 46.9 µM (≈ 15.5 µg/mL).
